# Screening results as filed in PubChem BioAssay.
# Rows were chosen to be rich in hits. Some 3% of all compounds tested hit in one or more screens of this group.
# MC4R barr agon: human MC4R agonism via beta-arrestin; P32245; U2OS MC4R beta-arrestin complementation, luminescence; percent of melanotan II response, DMSO zero; activation, % at 8.9 µM; hit rate 0.98% among 360,000;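 active means activation above a per-plate cutoff, the mean activation of sample wells on that plate plus 3 SD, cut at about 8% in these data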
# ABHD5 PLIN5 PPI: blocks binding of human ABHD5 to perilipin-5. Q00G26+Q8WTS1. inhibition, % at 4 µM. hit rate 0.78% among 360,000. Split G. princeps luciferase complementation, luminescence, 4 h;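 active means inhibition above the mean inhibition across every tested compound plus 3 SD, cut at about 22% in these data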
# MC4R antag cAMP: human MC4R antagonism in cAMP assay; MC4R-expressing cells, MTII-stimulated cAMP, LANCE TR-FRET; inhibition, % at 6.5 µM; hit rate 0.48% among 360,000; AID 540295;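 active means inhibition above its plate's cutoff, the mean of tested wells on that plate plus 3 SD, cut at about 29% in these data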
#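 Material – human MC4R-expressing U2OS cells · Repeats – no replicates · Detection – TR-FRET with Eu-cAMP and labeled anti-cAMP, 671 nm · Times – compound 30 min, challenge 1 h, detection 1 h · Compound – single nominal compound dose of 6.5 µM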
# PfGluPho inh: PfG6PD (Plasmodium falciparum) enzyme inhibition; hit rate 0.78% among 350,000; inhibition, % at 20 µM; PfGluPho enzyme, NADPH resazurin-diaphorase fluorescence;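 active means inhibition reaching at least a set limit at 20 µM in the primary screen, cut at about 59% in these data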
# Beta2AR agonist: agonists of human beta-2 adrenergic receptor inducing internalization | P07550 | Am2.2-beta2AR cells, FAP receptor internalization, flow cytometry | response, % (test concentration not listed) | hit rate 0.43% among 340,000;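 active means response above a set limit, near 3 SD of response in nonfluorescent compounds, cut at about 42% in these data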
# MC4R barr conf: human MC4R beta-arrestin agonism confirmation | shares compounds with MC4R barr agon | AID 602192 | activation, % at 8.9 µM | hit rate 31% among 2,400 | U2OS MC4R beta-arrestin recruitment, luminescence; scaled DMSO 0%, Melanotan II 100%;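 active means mean activation across replicates above the hit cutoff set in the earlier primary screen, cut at about 8% in these data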
# MOR-DOR barr ag: OPRM1-OPRD1 heterodimer agonism counter-screen; activation, % at 9.2 µM; hit rate 5.8% among 2,400; U2OS PathHunter beta-arrestin, beta-gal luminescence; percent of deltorphin B response, DMSO zero; AID 602194; shares compounds with MC4R barr agon;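 active means mean activation across replicates exceeds the hit threshold derived in the earlier primary screen, cut at about 18% in these data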
# Target sequence (P35372 whole entry, looked up): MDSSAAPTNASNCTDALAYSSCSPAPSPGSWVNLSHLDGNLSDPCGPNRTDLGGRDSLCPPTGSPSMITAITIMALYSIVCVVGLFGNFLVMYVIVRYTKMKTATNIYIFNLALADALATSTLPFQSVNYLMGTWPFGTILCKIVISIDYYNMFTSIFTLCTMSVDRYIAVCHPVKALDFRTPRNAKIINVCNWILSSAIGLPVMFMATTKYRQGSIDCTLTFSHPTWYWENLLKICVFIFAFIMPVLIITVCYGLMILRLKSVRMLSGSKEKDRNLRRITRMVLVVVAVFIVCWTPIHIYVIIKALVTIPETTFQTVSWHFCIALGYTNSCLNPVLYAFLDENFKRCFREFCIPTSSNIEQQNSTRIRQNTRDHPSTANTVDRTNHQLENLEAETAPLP
# Target sequence (P41143 whole entry, looked up): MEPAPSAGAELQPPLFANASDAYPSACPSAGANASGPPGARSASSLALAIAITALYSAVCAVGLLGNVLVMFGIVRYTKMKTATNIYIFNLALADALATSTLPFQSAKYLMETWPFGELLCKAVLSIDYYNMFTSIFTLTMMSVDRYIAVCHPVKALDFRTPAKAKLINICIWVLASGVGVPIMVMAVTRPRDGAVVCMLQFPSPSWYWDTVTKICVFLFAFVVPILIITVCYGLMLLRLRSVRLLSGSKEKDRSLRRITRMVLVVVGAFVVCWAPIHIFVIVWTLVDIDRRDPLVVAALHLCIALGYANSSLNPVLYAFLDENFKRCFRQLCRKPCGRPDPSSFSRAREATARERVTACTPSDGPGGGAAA
# A number is an active result; - = inactive; . = no result shown; ! = not confirmed by another sample.
SMILES,MC4R barr agon,ABHD5 PLIN5 PPI,MC4R antag cAMP,PfGluPho inh,Beta2AR agonist,MC4R barr conf,MOR-DOR barr ag
Cc1cc(-n2c(C)cc(C(=O)CSc3nnnn3-c3ccc(Cl)cc3)c2C)no1,19.9,-,-,-,-,-,-
Cc1ccc(C(=O)Nc2cc(C)c(OCC(=O)N3CCOCC3)c(C)c2)cc1,-,-,-,-,-,.,.
COc1ccc(F)cc1-c1cc(NC=O)c2ncc(-c3cc(OC)c(OC)c(OC)c3)n2c1,-,-,-,.,.,.,.
O=C(Nc1cccc(S(=O)(=O)N2CCCCC2)c1)c1cc(=O)[nH]c2ccccc12,-,-,-,-,-,.,.
CCOc1ccc(Cn2c3ccc(OC)cc3c3nc4ccccc4nc32)cc1OC,27.7,-,-,-,-,25.6,-
CSS(=O)(=O)c1cccc2cccnc12,-,-,-,-,-,.,.
Cc1cc(Sc2nc(NC(C)C)nc(NC(C)C)n2)nc(Cl)n1,-,-,-,-,-,.,.
Cc1cccc(C(=O)OCC(=O)c2ccc3c(c2)OCCO3)c1O,11,-,-,-,-,-,-
C#CCOCCOCCOCCNc1nc(N2CCN(C(=O)CCCCCCCCCCNC(=O)Cn3cc(C[C@@H](C)O)nn3)CC2)nc(N2CCN(C(=O)CCCCCCCCCCNC(=O)[C@H](CO)n3cc(CCCSC)nn3)CC2)n1,-,-,-,-,-,.,.
CCN(CC)N=Nc1ccc(S(=O)(=O)Nc2nc(C)cc(C)n2)cc1,-,-,-,-,-,.,.
CCOC(=O)c1sc2nc(NC(=O)C3CC3)sc2c1C,-,-,-,-,-,.,.
CC1CCC(C(C)C)C(OC(=O)Cn2c(-c3ccc(Br)cc3)[n+](C)c3ccccc32)C1 (configuration not stated),12,-,-,-,-,13!,-
COc1ccc(Cn2c(SCc3ccc(C)cc3)nc3cc(OC)c(OC)cc3c2=N)cc1Cl,28.2,-,-,-,.,-,18.8
Cc1ccc2nc(-c3ccc(NC(=O)CN4C(=O)NC(C)(c5ccc(OC(F)F)cc5)C4=O)cc3)sc2c1 (configuration not stated),18.1,-,-,-,-,-,-
S=c1nc(-c2ccccc2)[nH]c2ccccc12,-,-,-,-,-,.,.
Cc1ccc(C(=O)NCCc2nnc(SCC(=O)Nc3nc(-c4ccccc4)cs3)n2C)cc1,21,-,-,-,-,8.9,-
Cc1ccnc(Nc2nc(-c3ccc(O)cc3)cs2)c1,-,-,-,-,-,.,.
COc1cccc(-c2cc(NC=O)c3ncc(-c4ccc(F)c(Cl)c4)n3c2)c1,16,-,-,.,.,10,-
CCNC(=S)N/N=C/c1c(C)nn(-c2cccc(Cl)c2)c1Cl,21,-,-,-,-,-,-
O=C1Nc2ccccc2O/C1=C\c1ccccc1,13,-,-,-,-,-,-
CC(NS(=O)(=O)c1cccc(Cl)c1)C(=O)Nc1ccc(-c2nc3ccccc3s2)cc1 (configuration not stated),16.2,-,-,-,-,9.9,-
CCCc1cc(=O)oc2c(C)c3occ(C)c3cc12,18,-,-,-,-,-,-
COc1ccccc1Nc1nnc(SCC(=O)Nc2cc(C)on2)s1,30,-,-,-,-,-,-
C(=NNc1nnn(Cc2ccccc2)n1)c1ccccc1,-,-,-,-,.,.,.
COc1ccc(S(=O)(=O)Nc2ccc(-n3cnnn3)cc2)cc1Br,-,-,-,-,-,.,.
SMILES,MC4R barr agon,ABHD5 PLIN5 PPI,MC4R antag cAMP,PfGluPho inh,Beta2AR agonist,MC4R barr conf,MOR-DOR barr ag
CC1(C)Oc2ccc3ccc(=O)oc3c2/C(=C/Nc2ccc(O)cc2)C1=O,11,-,-,-,-,23,-
COc1ccc(NC(=S)N/N=C/c2cccn2Cc2ccc(F)cc2)cc1,10,-,-,-,-,-,-
O=C(COC(=O)c1ccccc1NC(=O)c1ccco1)NCCC1=CCCCC1,14.3,-,-,-,-,-,-
CN(Cc1ccccc1)C(=O)c1ccc(Nc2nc(C(N)Cc3ccc(C(F)(F)F)cc3)cs2)nc1 (configuration not stated),40,-,-,.,.,22,33
CCc1nc(N)c(C#N)c(-c2ccc(F)cc2)c1C,-,-,-,-,-,.,.
Cc1ccc(S(=O)(=O)N2[C@@H](c3ccc(C(C)(C)C)cc3)C(C(=O)O)=CC[C@H]2c2ccc(C(C)C)cc2)cc1,19.8,-,-,-,-,15.3,-
Cc1ccc(OCC(=O)NC(=S)Nc2cccc(NC(=O)c3ccccc3)c2)cc1,15,-,-,-,-,17,-
COc1ccc(-c2ccc(C#N)c(SCC(=O)Nc3sc4c(c3C#N)CCC4)n2)cc1OC,-,-,-,-,-,.,.
CCn1c(CCNC(=O)c2ccc(Cl)c(Cl)c2)nnc1SCCOc1ccc(OC)cc1,11,-,-,-,-,-,-
COCCCOc1cc(NCc2ccccc2)c2ncn(C(C)C)c2c1,-,-,-,-,-,.,.
CC1(C)CC(=O)C/C(=N\NC(=O)CCc2ccc(S(=O)(=O)N3CCOCC3)cc2)C1,-,-,-,-,-,.,.
Cc1cccc(C)c1N(C(=O)c1ccco1)C(C(=O)NC1CCCC1)c1ccncc1 (configuration not stated),-,-,-,-,-,.,.
COc1ccc(-c2cc(C(=O)Nc3cnn(Cc4ccccc4C)c3)no2)cc1OC,12,-,-,-,-,-,-
CCC1(C(=O)c2ccc(Cl)cc2)C2c3ccccc3OC(=O)C21C(=O)Nc1ccccc1 (configuration not stated),-,-,-,-,-,.,.
O=C(CSc1nc(-c2ccccc2)cs1)Nc1nccs1,19,-,-,-,-,-,-
CCOc1cc(NC(=O)c2cccs2)c(OCC)cc1NC(=O)c1ccco1,11.8,-,-,-,-,16.6,-
CNc1cc(-c2cccc(C(=O)N3CCOCC3)c2)ncn1,-,-,-,.,.,.,.
CCOC(=O)C1=C(C)NC(C)=C(C(=O)OCC)C1c1cccc([N+](=O)[O-])c1,-,-,-,-,.,.,.
CCOc1ccc(-c2cc(NC(=O)Cn3ncc4c3-c3ccccc3OC4)on2)cc1OCC,16,-,-,-,-,-,-
Nc1ccccc1SCc1ccccc1Cl,-,-,-,-,-,.,.
Cc1ccc(S(=O)(=O)N2CCCCC2)cc1NC(=O)c1ccccn1,-,-,-,-,-,.,.
O=C(NCCO)c1ccc(-c2ccc3nncn3c2)cc1,-,-,-,.,.,.,.
Cc1cc2c(=O)oc(-c3ccc(Br)cc3)nc2s1,-,-,-,-,-,.,.
Cc1c(NC(=O)C(C)OC(=O)c2cccnc2Cl)c(=O)n(-c2ccccc2)n1C (configuration not stated),-,-,-,-,-,.,.
